Test results taken from PMC10720030 (ACS Omega, 2023).
Values joined by “and” are separate entries in the source; they are usually repeats but may differ in a detail not shown here. Equal values may be shown once. Read-outs that look alike come from different tables or passages of the source.

Experiments:
[1] = system: breast MCF-7 cancer cells; assay: Cytotoxicity using the MTT assay, MCF-7; format: cell-based; conditions: for inhibition at 100 µM: read-out: % of cell inhibition ± SD at [100 μM], MCF7
Summary of the method: (§1)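 MTT viability; cells grown with 10% FBS and 1% penicillin–streptomycin, exposed next day to five concentrations (0.01, 0.1, 1, 10, 100) for 48 h. MTT dye added for 3 h, then viability calculated against untreated control. IC50 taken from dose–response curve; mean ± SD of three independent triplicates (n = 3).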

liver HepG2 cancer cells = assay: Cytotoxicity using the MTT assay, HepG2; format: cell-based; conditions: for inhibition at 100 µM: read-out: % of cell inhibition ± SD at [100 μM], HepG2
Summary of the method: as §1

MCF-10A normal cells = assay: Cytotoxicity using the MTT assay, MCF-10A; format: cell-based; conditions: Homo sapiens, read-out: IC50 ± SD, MCF-10A
Summary of the method: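 Normal breast cells run in MTT viability assay. IC50 derived from dose–response curve; values are mean ± SD of three independent triplicate experiments (n = 3).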

PIM-1 kinase = PIM-1 kinase (Homo sapiens, UniProt P11309); assay: PIM-1 kinase inhibitory assay; format: biochemical; conditions: for % of kinase inhibition, PIM-1 kinase: concentration not given
MCF-7 cells [2] = assay: Annexin V/PI staining flow cytometry; format: cell-based; conditions: MCF-7, treated at IC50, 48 h
MCF-7 cells [3] = assay: DNA content-flow cytometry cell cycle analysis; format: cell-based; conditions: MCF-7, treated at IC50, 48 h; control 29.12%
MCF-7 cells [4] = assay: Autophagy evaluation using acridine orange flow cytometry; format: cell-based; conditions: MCF-7, 48 h, control 32.8 × 10^3
MCF-7 cells [5] = assay: Wound-healing assay; format: cell-based
[6] = system: Solid Ehrlich carcinoma (SEC); assay: In vivo antitumor activity in SEC-bearing mice; set-up: species or system Swiss albino mice; conditions: 5 mg/kg I.P.; for tumor weight: n = 6, SEC control 198.5 ± 10.6; for tumor volume: n = 6, SEC control 274.8 ± 16.6
MCF-7 = conditions: read-out: IC50 against MCF-7; cited from earlier work
[7] = Homo sapiens, MCF7, 48 h, read-out: IC50 ± SD, MCF7, MCF7, MTT, 48 h, n = 3
[8] = Homo sapiens, HepG2, 48 h, read-out: IC50 ± SD, HepG2, HepG2, MTT, 48 h, n = 3
[9] = read-out: IC50 ± SD, HepG2, HepG2, MTT, 48 h, n = 3

Chain of PIM-1 kinase (P11309 whole entry): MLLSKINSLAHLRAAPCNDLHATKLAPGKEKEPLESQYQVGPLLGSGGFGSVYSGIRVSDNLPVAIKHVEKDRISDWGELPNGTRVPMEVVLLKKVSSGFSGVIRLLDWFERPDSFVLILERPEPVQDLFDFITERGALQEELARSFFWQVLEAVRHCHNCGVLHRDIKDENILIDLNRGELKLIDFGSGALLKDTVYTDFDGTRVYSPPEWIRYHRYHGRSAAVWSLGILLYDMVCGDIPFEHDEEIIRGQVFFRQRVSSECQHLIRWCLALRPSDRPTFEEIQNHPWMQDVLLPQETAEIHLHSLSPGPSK

**Q.** What does the source list for `CC(=O)OC[C@H]1O[C@H](Sc2nnc(COc3nc(C)cc(C)c3C#N)o2)[C@H](OC(C)=O)[C@@H](OC(C)=O)[C@H]1OC(C)=O` [Compound 8, 2-((5-(2,3,4,6-Tetra-O-acetyl-α-D-galactopyranosylsulfanyl)-1,3,4-oxadiazol-2-yl)methoxy)-4,6-dimethylpyridine-3-carbonitrile]?
**A.** inhibition at 100 µM ([1]; Homo sapiens, MCF7, 48 h): 59.8 ± 1.7%; inhibition at 100 µM (liver HepG2 cancer cells; Homo sapiens, HepG2, 48 h): 57.8 ± 1.6%

**Q.** With `CCOC(=O)CSc1nnc(COc2nc(C)cc(C)c2C#N)o1` [Compound 3, Ethyl 2-((5-(((3-Cyano-4,6-dimethylpyridin-2-yl)oxy)methyl)-1,3,4-oxadiazol-2-yl)thio)acetate] as the molecule, how does the inhibition at 100 µM ([1]; Homo sapiens, MCF7, 48 h) read?
**A.** The inhibition at 100 µM was 55.1 ± 2.1%.

**Q.** And the inhibition at 100 µM (liver HepG2 cancer cells; Homo sapiens, HepG2, 48 h)?
**A.** Its inhibition at 100 µM is 57.8 ± 1.9%.

**Q.** Which inhibition at 100 µM ([1]; Homo sapiens, MCF7, 48 h) does the source give for `Cc1cc(C)c(C#N)c(OCc2n[nH]c(=S)o2)n1` [Compound 2, 4,6-Dimethyl-2-((5-thioxo-4,5-dihydro-1,3,4-oxadiazol-2-yl)methoxy)nicotinonitrile] here?
**A.** Its inhibition at 100 µM is 41.9 ± 1.9%.

**Q.** What about the inhibition at 100 µM (liver HepG2 cancer cells; Homo sapiens, HepG2, 48 h) of the same molecule?
**A.** Its inhibition at 100 µM is 43.5 ± 1.8%.

**Q.** For `Cc1cc(C)c(C#N)c(OCc2nnc(SCc3ccccc3)o2)n1` [Compound 4, 2-((5-(Benzylthio)-1,3,4-oxadiazol-2-yl)methoxy)-4,6-dimethylnicotinonitrile], which inhibition at 100 µM ([1]; Homo sapiens, MCF7, 48 h) is on record?
**A.** The inhibition at 100 µM was 72.1 ± 2.9%.

**Q.** What about the inhibition at 100 µM (liver HepG2 cancer cells; Homo sapiens, HepG2, 48 h) of the same molecule?
**A.** The inhibition at 100 µM was 75.8 ± 2.3%.

**Q.** What does the source list for `Cc1cc(C)c(C#N)c(OCC(=O)N2CCOCC2)n1` [Compound 12, 4,6-Dimethyl-2-(2-morpholino-2-oxoethoxy)nicotinonitrile]?
**A.** inhibition at 100 µM ([1]; Homo sapiens, MCF7, 48 h): 84.2 ± 2.6%; IC50 [1, 7]: 500 nM; IC50 ([1]; read-out: IC50 ± SD, MCF7, MCF7, MTT, 48 h, n = 3): 510 ± 20 nM; inhibition at 100 µM (liver HepG2 cancer cells; Homo sapiens, HepG2, 48 h): 85.1 ± 2.1%; IC50 (liver HepG2 cancer cells; [8]): 6600 nM; IC50 (liver HepG2 cancer cells; [9]): 5270 ± 200 nM; IC50 (MCF-10A normal cells): 52800 ± 2100 nM; IC50 (PIM-1 kinase): 14.3 ± 0.6 nM; % of kinase inhibition, PIM-1 kinase (PIM-1 kinase): 97.5 ± 1.3%; early apoptosis (MCF-7 cells [2]): 23.18%; increase of apoptosis versus untreated control (MCF-7 cells [2]): 52.2 fold; late apoptosis (MCF-7 cells [2]): 10.25%; total apoptosis (MCF-7 cells [2]; untreated control 0.64%): 33.43%; S-phase cell population (%DIP S) (MCF-7 cells [3]): 36.02%; autophagic cell death (MCF-7 cells [4]): 87.6 × 10^3 cells; wound closure (MCF-7 cells [5]; MCF-7, after 48 h of treatment, control 95.6%): 71.8%; average L of migration (MCF-7 cells [5]; MCF-7, time 72 h): 0.32 mm; % closure (MCF-7 cells [5]; MCF-7, time 72 h, Cont.MCF-7 95.55): 71.85%; migrated cell area (MCF-7 cells [5]; MCF-7, time 72 h, total area 0.225): 0.161; tumor weight [6]: 72.8 mg and 72.8 ± 1.74 mg; tumor volume [6]: 159.2 mm^3 and 159.2 ± 10.1 mm^3; tumor inhibition ratio (TIR %) ([6]; n = 6, TIR % = C – T/C × 100): 42.1% and 42.1 ± 1.0%

**Q.** Which results are given for `Cc1cc(C)c(C#N)c(OCC(=O)N2CCCCC2)n1` [Compound 13, 4,6-Dimethyl-2-(2-oxo-2-(piperidin-1-yl)ethoxy)nicotinonitrile]?
**A.** inhibition at 100 µM ([1]; Homo sapiens, MCF7, 48 h): 64.6 ± 1.8%; inhibition at 100 µM (liver HepG2 cancer cells; Homo sapiens, HepG2, 48 h): 56.4 ± 1.4%; IC50 (PIM-1 kinase): 19.8 ± 1.1 nM; % of kinase inhibition, PIM-1 kinase (PIM-1 kinase): 94.9 ± 2.9%

**Q.** Which inhibition at 100 µM ([1]; Homo sapiens, MCF7, 48 h) does the source give for `COc1cccc2c1C(=O)c1c(O)c3c(c(O)c1C2=O)C[C@@](O)(C(=O)CO)C[C@@H]3O[C@H]1C[C@H](N)[C@H](O)[C@H](C)O1` [doxorubicin, reference compound] here?
**A.** Its inhibition at 100 µM is 90.2 ± 2.1%.

**Q.** And the IC50 [1, 7]?
**A.** The IC50 was 2140 ± 100 nM.

**Q.** What about the inhibition at 100 µM (liver HepG2 cancer cells; Homo sapiens, HepG2, 48 h) of the same molecule?
**A.** The inhibition at 100 µM was 79.1 ± 2.3%.

**Q.** What about the IC50 (liver HepG2 cancer cells; [8]) of the same molecule?
**A.** Its IC50 is 2480 ± 100 nM.

**Q.** What about the IC50 (MCF-10A normal cells) of the same molecule?
**A.** The IC50 was 15800 ± 630 nM.

**Q.** And the tumor weight [6]?
**A.** Its tumor weight is 63.4 mg.

**Q.** What about the tumor volume [6] of the same molecule?
**A.** The tumor volume was 112.3 mm^3.

**Q.** Which inhibition at 100 µM ([1]; Homo sapiens, MCF7, 48 h) does the source give for `Cc1cc(C)c(C#N)c(OCC(=O)NCc2ccccc2)n1` [Compound 14, N-Benzyl-2-((3-cyano-4,6-dimethylpyridin-2-yl)oxy)acetamide] here?
**A.** The inhibition at 100 µM was 48.8 ± 1.2%.

**Q.** What about the inhibition at 100 µM (liver HepG2 cancer cells; Homo sapiens, HepG2, 48 h) of the same molecule?
**A.** The inhibition at 100 µM was 35.5 ± 1.1%.

**Q.** With `COC(=O)CNC(=O)COc1nc(C)cc(C)c1C#N` [Compound 11, Methyl (2-((3-Cyano-4,6-dimethylpyridin-2-yl)oxy)acetyl)glycinate] as the molecule, how does the inhibition at 100 µM ([1]; Homo sapiens, MCF7, 48 h) read?
**A.** Its inhibition at 100 µM is 78.6 ± 2.3%.

**Q.** What about the IC50 [1, 7] of the same molecule?
**A.** The IC50 was 730 ± 40 nM.

**Q.** And the inhibition at 100 µM (liver HepG2 cancer cells; Homo sapiens, HepG2, 48 h)?
**A.** The inhibition at 100 µM was 68.8 ± 1.6%.

**Q.** And the IC50 (PIM-1 kinase)?
**A.** The IC50 was 42.3 ± 1.1 nM.

**Q.** And the “% of kinase inhibition, PIM-1 kinase” value (PIM-1 kinase)?
**A.** Its value is 90.1 ± 2.7%.

**Q.** What does the source list for `CCCCCSc1nnc(COc2nc(C)cc(C)c2C#N)o1` [Compound 6, 4,6-Dimethyl-2-((5-(pentylthio)-1,3,4-oxadiazol-2-yl)methoxy)nicotinonitrile]?
**A.** inhibition at 100 µM ([1]; Homo sapiens, MCF7, 48 h): 78.2 ± 2.2%; inhibition at 100 µM (liver HepG2 cancer cells; Homo sapiens, HepG2, 48 h): 79.2 ± 2.2%; IC50 (liver HepG2 cancer cells; [8]): 5270 nM; IC50 (liver HepG2 cancer cells; [9]): 6640 ± 280 nM; IC50 (PIM-1 kinase): 19.4 ± 0.7 nM; % of kinase inhibition, PIM-1 kinase (PIM-1 kinase): 94.3 ± 1.3%

**Q.** With `CS(=O)(=O)CCNCc1ccc(-c2ccc3ncnc(Nc4ccc(OCc5cccc(F)c5)c(Cl)c4)c3c2)o1` [lapatinib] as the molecule, how does the IC50 (MCF-7) read?
**A.** The IC50 was 4690 nM.

**Q.** With `C=CCSc1nnc(COc2nc(C)cc(C)c2C#N)o1` [Compound 5, 2-((5-(Allylthio)-1,3,4-oxadiazol-2-yl)methoxy)-4,6-dimethylnicotinonitrile] as the molecule, how does the inhibition at 100 µM ([1]; Homo sapiens, MCF7, 48 h) read?
**A.** Its inhibition at 100 µM is 47 ± 1.4%.

**Q.** What about the inhibition at 100 µM (liver HepG2 cancer cells; Homo sapiens, HepG2, 48 h) of the same molecule?
**A.** The inhibition at 100 µM was 69 ± 2.1%.
